Sampled rows, rich in hits. Any-hit rate of the full collection: about 1.4%.
MT1-MMP act inh = inhibitors of human MT1-MMP activation; P50281; actives 0.061% (n = 360,000); AID 651647; GFP/RFP ratio change, % at 20 µM; HT1080 RFP-PRO-GFP cells, GFP/RFP ratio fluorescence, overnight; percent of plate control window, DMSO zero;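 active means GFP/RFP ratio change of at least 30% with cell ATP level not reduced by more than half and red fluorescence within 50% of control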
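Material – HT1080 RFP-PRO-GFP cells · Control set – DMSO wells and RFP-L50D-GFP cells · Incubation – overnight cell settling, then overnight compound exposure, 37 °C, 5% CO2 · Compound dosing – single-point 20 µM compound, 1% DMSO · Read-out – GFP/RFP fluorescence ratio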
TAG inh = reduces triacylglycerol accumulation in H9c2 cells; actives 0.66% (n = 230,000); inhibition, % at 12.5 µM; Nile Red lipid (TAG) fluorescence; cells loaded with 200 µM oleic acid;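 active means pattern-corrected inhibition of lipid staining of at least 50% with the nuclear-stain viability signal not falling by more than 50%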
H9c2 protect = modulators protecting cardiomyocytes from myocardial damage; H9c2 cardiomyocytes, H2O2 injury protection, ATPLite, 2 h; protection from H2O2 cell death, % at 20 µM; actives 0.63% (n = 360,000); AID 588492;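 active means compounds giving at least 50% protection of heart cells from peroxide-induced death in the single-dose screen, raw or plate-pattern-corrected value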
DAGLB inhibitor = diacylglycerol lipase beta (human) inhibition | Q8NCG7 | inhibition, % at 5.17 µM | actives 0.059% (n = 340,000) | HEK293T DAGLB membrane lysate, EnzChek fluorogenic substrate; in the data active means inhibition above about 34%
Tn6 DDE FP = inhibitors of Tn6 peptide binding to human fibrin DD(E); P02675; Fibrin DD(E) TRITC-Tn6 fluorescence polarization displacement; inhibition, % at 8.3 µM; actives 0.21% (n = 370,000); AID 720509;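 active means inhibition above a per-campaign cutoff: mean of compounds within control limits plus 3 SD, cut at about 15% in these data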
Target sequence (P02675 whole entry, looked up): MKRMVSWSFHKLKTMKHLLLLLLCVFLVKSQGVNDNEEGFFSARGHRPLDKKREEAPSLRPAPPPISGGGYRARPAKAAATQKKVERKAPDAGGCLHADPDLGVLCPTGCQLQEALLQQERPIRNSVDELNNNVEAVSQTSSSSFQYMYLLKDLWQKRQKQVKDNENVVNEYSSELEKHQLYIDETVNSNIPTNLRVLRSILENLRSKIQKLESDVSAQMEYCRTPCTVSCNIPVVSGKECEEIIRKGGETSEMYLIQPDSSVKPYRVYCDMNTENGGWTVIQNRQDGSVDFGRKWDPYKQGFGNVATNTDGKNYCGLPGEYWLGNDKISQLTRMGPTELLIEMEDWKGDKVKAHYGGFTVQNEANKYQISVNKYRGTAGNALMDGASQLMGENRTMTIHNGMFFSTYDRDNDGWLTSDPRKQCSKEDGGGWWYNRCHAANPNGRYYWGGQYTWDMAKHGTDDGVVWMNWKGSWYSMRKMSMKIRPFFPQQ
DDE Tn7 FP inh = DD(E)-Tn7 binding inhibition, primary FP screen. P02675. AID 720508. actives 0.13% (n = 370,000). inhibition, % at 8.3 µM. FP displacement of FITC-Tn7 peptide from fibrin DD(E); 0% = median of compound wells per plate;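 active means inhibition above the mean of compounds falling within the control limits plus 3 SD of them, cut at about 14% in these data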
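Test system: human clot-derived fibrin DD(E) complex / Quantity: 2 µM final DD(E) protein / Incubation: 10 min plus 3 h, room temperature / Measured by: fluorescence polarization / Benchmarks: high control of 10 µM Aha-Tn7 peptide / Replicates: singlicate testing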
TAG conf = confirmation of triacylglycerol accumulation inhibitors. AID 651629. inhibition, % at 12.5 µM. H9c2 lipid accumulation, Nile Red fluorescence; cells loaded with 200 µM oleic acid. actives 71% (n = 990). shares compounds with TAG inh;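 active means mean inhibition across replicates of 40% or more; inactive means mean inhibition below 40%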
Hits are given with their value; i = inactive; nt = not tested or not shown.

SMILES	MT1-MMP act inh	TAG inh	H9c2 protect	DAGLB inhibitor	Tn6 DDE FP	DDE Tn7 FP inh	TAG conf
CN1CCN(c2nc(-c3cccnc3)nc3ccccc23)CC1	i	nt	i	i	i	i	nt
CCC(=O)Nc1ccc(-c2nnc(-c3ccccc3)o2)cc1	i	52.4	i	i	i	i	43.2
COc1ccc2cc(Br)ccc2c1CC(=O)NC1CC(C)(C)NC(C)(C)C1	i	63.6	i	i	i	i	i
CC[C@]12c3[nH]c4ccc(Cl)cc4c3CCN1C(=O)[C@@H](CC(=O)NCCCN(C)C)C[C@@H]2C(=O)N1CCN(C(=O)c2ccco2)CC1	i	i	i	i	i	i	nt
CCc1ccc(-c2nc(C(N)=O)c3[nH]c(=O)n(-c4ccccc4OC)c3n2)cc1	i	72.6	i	i	i	i	90.9
CCCCNC(=O)C[C@@H]1C(=O)N(Cc2ccc(OC)cc2)C2=CCN(C(=O)OC(C)(C)C)C[C@]21C(=O)OCC	nt	nt	nt	nt	i	i	nt
COc1ccc(-c2noc(-c3ccccc3C(=O)Nc3cccnc3)n2)cc1	i	56.7	i	i	i	i	i
COc1cc(C(=O)Nc2nc3ccc(C)cc3s2)ccc1OCc1c(C)noc1C	i	50.5	i	i	i	i	i
Cc1ccc(NC(=O)OC2CC3CC2[C@H]2CCCCN2C3)cc1C (some centres undefined)	nt	nt	nt	nt	i	i	nt
CCC(CC)C(=O)c1c[nH]c(C(=O)NCc2ccccc2OC)c1	i	nt	i	i	i	i	nt
c1cc(C2CCCCC2)ccc1Oc1nc(N2CCOCC2)nc(N2CCOCC2)n1	i	80.3	i	i	i	i	52.1
COC(=O)[C@H](CC(C)C)N(Cc1cn(CC2CCCCC2)nn1)S(=O)(=O)c1ccccc1Br	nt	nt	nt	nt	i	i	nt
COc1cccc(CNC(=O)[C@H]2CCCN2C(=O)[C@H]2CCCN2C(=O)N2CCOCC2)c1	nt	nt	nt	nt	i	i	nt
C=CCn1cnc2c(c1=O)c1nc3ccccc3nc1n2/N=C/c1cc(OC)c(OC)c(OC)c1	i	78.6	64.9	i	i	i	i
C=CCn1cnc2c(c1=O)c1nc3ccccc3nc1n2-c1ccc(C)cc1	nt	nt	nt	nt	i	i	nt
CCOC(=O)c1c(NC(C)=O)sc2c(OCC(O)CN(CC)CC)c(Br)ccc12 (centres undefined)	i	68.7	i	i	i	i	47.2
CC(C)Cn1c2c(c(O)c(C(=O)Nc3ncccc3O)c1=O)CCCC2	i	i	i	i	i	i	nt
Cc1cccc2sc(NC(=O)C3CCCN(S(=O)(=O)c4cccc5nonc45)C3)nc12 (centres undefined)	i	53.7	i	i	i	i	74.2
CC(C)C[C@@H](CN1CCCC1CN1C(=S)NC[C@@H]1Cc1ccc(O)cc1)N1C[C@H](Cc2ccccc2)N(CC2CCCCC2)C1=S (some centres undefined)	i	53.0	i	i	i	i	72.6
CC(C)c1ccc(Nc2nc(N3CCOCC3)nc(N3CCOCC3)n2)cc1	i	73.6	i	i	i	i	91.0
COc1ccc(CC(=O)Nc2ccc(-c3ccc4nnc(C)n4n3)cc2)cc1OC	i	57.8	i	i	i	i	71.5
CCOc1ccccc1C1C2=C(COC2=O)Nc2cc3c(cc21)OCO3 (centres undefined)	i	52.7	i	i	i	i	52.7
CCO/C=C1\SC(=S)N(c2ccc(Cl)cc2)C1=O	i	i	i	i	i	i	nt
CCN1CCN(Cc2ccc(NC(=O)c3ccc(C)c(NC(=O)c4nccnc4N)c3)cc2C(F)(F)F)CC1	i	i	i	i	i	i	nt
COc1ccc(Cn2ccc3ccc(-c4ccc5ccn(Cc6ccccc6)c5c4)cc32)cc1	nt	nt	nt	nt	i	i	nt
SMILES	MT1-MMP act inh	TAG inh	H9c2 protect	DAGLB inhibitor	Tn6 DDE FP	DDE Tn7 FP inh	TAG conf
Cn1c(=O)c2c(nc(SCC(=O)NCc3ccc4c(c3)OCO4)n2Cc2ccccc2)n(C)c1=O	i	i	i	i	i	i	nt
CCOC(=O)c1cc(-c2ccccc2)sc1NC(=S)Nc1cccc(C)n1	i	69.0	i	i	i	i	56.3
C[C@@]12CCC=C[C@H]1[C@H](c1ccoc1)N(Cc1ccccc1)C2=O	i	78.8	i	i	i	i	i
NC(=O)c1cc(-c2ccccc2)nc(N2CCOCC2)n1	i	52.4	i	i	i	i	60.2
Cc1ccc(C)c(Sc2ccc(NC(=O)CCl)cc2)c1	nt	nt	nt	nt	i	i	nt
C=CCCC(=O)N(Cc1ccccc1)c1ccccc1C(=O)Nc1cc(OC)ccc1OC	nt	nt	nt	nt	i	i	nt
COc1cc(/C=N\Nc2nc3ccccc3[nH]2)cc(OC)c1OC	i	i	i	i	i	i	nt
C=CCN1C(=O)[C@@H](CC(=O)N2CCC(c3ccccc3)CC2)[C@]2(C(=O)OC)CCCCC=C12	nt	nt	nt	nt	i	i	nt
Cc1cc(Nc2ccc(C)c(Cl)c2)nc(N2CCOCC2)n1	i	71.6	i	nt	i	i	41.3
S=C(N/N=C/c1cccs1)NC1CC2CCC1C2 (centres undefined)	i	54.0	i	nt	i	i	56.2
CC(=O)c1cccc(-c2ccnc3c2CC(C(=O)NCc2ccco2)O3)c1 (centres undefined)	i	56.9	i	nt	i	i	58.7
Cc1ccc(NC(=O)CSc2nnnn2-c2ccc3c(c2)OCO3)cc1C	i	56.5	i	i	i	i	i
CCOC(=O)c1cc(-c2ccccc2)sc1NC(=O)C(C)N1C(=O)NC(C)(c2ccc(Cl)cc2)C1=O (centres undefined)	i	75.6	i	i	i	i	76.4
CCOc1cc(N2CCOCC2)c(OCC)cc1NC(=O)CC12CC3CC(CC(C3)C1)C2	i	73.7	i	i	i	i	47.0
Cc1cccc(NC(=O)n2ccc3ccc(-c4ccc5cc[nH]c5c4)cc32)c1	nt	nt	nt	nt	i	i	nt
Cc1ccc(OCc2nnc(SCC(=O)Nc3cccc4ccccc34)n2Cc2ccco2)cc1	nt	nt	nt	nt	i	i	nt
CC(C)C[C@H]1C(=O)N2CCC[C@H]2[C@]2(O)O[C@](NC(=O)[C@@H]3C=C4c5cccc6[nH]c(Br)c(c56)CC4N(C)C3)(C(C)C)C(=O)N12 (some centres undefined)	i	61.9	i	i	i	i	91.5
